Assay results from different studies.
Each line is one published result; the experiments were not run side by side.
ADRA1B: Alpha-1B adrenergic receptor (ADRA1B, Homo sapiens, UniProt P35368)
P2RY14: P2Y purinoceptor 14 (P2RY14, Homo sapiens, UniProt Q15391)
Nuclear receptor subfamily 4 group A member 2: Nuclear receptor subfamily 4 group A member 2 (Homo sapiens, UniProt P43354)

Compound | target | observed | technique | quantity | result
Cc1cc(Oc2ncccc2CN2CCN(c3ccccc3C#N)CC2)ccc1-c1c(C)c(=O)[nH]c(=O)n1C | ADRA1B | ligand displacement | radioligand | Ki | 0.464 µM
O=C(O)c1cc(-c2ccc([C@H]3C[C@H]4C[C@@H]3CN4)cc2)c2ccc(-c3ccc(C(F)(F)F)cc3)cc2c1 | P2RY14 | ligand displacement | flow cytometry | Ki | 0.00181 µM
Cc1cc(Oc2ncccc2CN2CCN(c3cccc(F)c3)CC2)ccc1-c1c(C)c(=O)[nH]c(=O)n1C | ADRA1B | ligand displacement | radioligand | Ki | 3.02 µM
Cn1nccc1-c1ccc(-c2cc(C(=O)O)cc3cc(-c4ccc(C(F)(F)F)cc4)ccc23)cc1 | P2RY14 | ligand displacement in cells | flow cytometry | Ki | 0.0284 µM
CCN(CC)Cc1cc(Nc2ccnc3cc(Cl)ccc23)ccc1O | Nuclear receptor subfamily 4 group A member 2 | binding | ITC | Kd | 2.7 µM
O=C(O)c1cc(-c2ccc(-c3ccncc3)cc2)c2ccc(-c3ccc(C(F)(F)F)cc3)cc2c1 | P2RY14 | ligand displacement in cells | flow cytometry | Ki | 0.0237 µM
CCCCCCCCC(=O)c1cc(O)c(O)c(O)c1 | Nuclear receptor subfamily 4 group A member 2 | binding | ITC | Kd | 3.4 µM
O=C(O)c1cc(-c2ccc(-n3cc(CCOP(=O)(O)O)nn3)cc2)c2ccc(-c3ccc(C(F)(F)F)cc3)cc2c1 | P2RY14 | ligand displacement in cells | flow cytometry | Ki | 0.779 µM
Cc1cc(Oc2ncccc2CN2CCN(C(c3ccccc3)c3ccccc3)CC2)ccc1-c1c(C)c(=O)[nH]c(=O)n1C | ADRA1B | ligand displacement | radioligand | Ki | 0.721 µM
O=c1c(O[C@@H]2O[C@H](CO)[C@H](O)[C@H](O)[C@H]2O)c(-c2ccc(O)c(O)c2)oc2cc(O)cc(O)c12 | Sortase B (srtB, Staphylococcus aureus, UniProt Q2FZE3) | binding | SPR | Kd | 198 µM
CCCCCCCCCCCCCCCC(=O)OC[C@H](COP(=O)(O)O[C@H]1[C@H](O)[C@@H](OP(=O)(O)O)[C@H](OP(=O)(O)O)[C@@H](OP(=O)(O)O)[C@H]1O)OC(=O)CCCCCCCCCCCCCCC | Heat shock protein beta-1 (HSPB1, Homo sapiens, UniProt P04792) | binding | MST | Kd | 0.188 µM
CCN(CC)CCCC(C)Nc1ccnc2cc(Cl)ccc12 (stereo not drawn) | Nuclear receptor subfamily 4 group A member 2 | binding | ITC | Kd | 6.8 µM
Cc1cc(Oc2ncccc2CN2CCN(c3ccc(Cl)cc3)CC2)ccc1-c1c(C)c(=O)[nH]c(=O)n1C | ADRA1B | ligand displacement | radioligand | Ki | 2.59 µM
CN1C(C(=O)Nc2ccccn2)=C(O)c2sc(Cl)cc2S1(=O)=O | Nuclear receptor subfamily 4 group A member 2 | binding | ITC | Kd | 1.4 µM
Cc1cc(Oc2ncccc2CN2CCN(CCc3ccccc3)CC2)ccc1-c1c(C)c(=O)[nH]c(=O)n1C | ADRA1B | ligand displacement | radioligand | Ki | 1.66 µM
